Assay results taken from ChEMBL document CHEMBL1136789, “Synthesis and biological evaluation of new 2-(4,5-dihydro-1H-imidazol-2-yl)-3,4-dihydro-2H-1,4-benzoxazine derivatives” (J Med Chem, 2003).
Active and inactive are the calls of the source. The calls are words filed in the database; no cut-off is given here.

Experiments:
[1] = In vitro alpha-1 adrenergic receptor binding affinity was determined on calf frontal cortex membrane preparation; format: tissue-based, Bos taurus
In short: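 Calf frontal cortex membranes (0.5 mg protein/mL) incubated 40 min at 25 °C with 0.5 nM [3H]prazosin in 50 mM phosphate buffer with 10 mM MgCl2. Competitors at 10^-9 to 10^-4 M. Nonspecific binding set with 10 µM phentolamine. Stopped by rapid vacuum filtration through glass fibre filters, then washed three times with ice-cold buffer. Ki reported.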

[2] = In vitro alpha-2 adrenergic receptor binding affinity was determined on calf frontal cortex membrane preparation; format: tissue-based, Bos taurus
Rattus norvegicus [3] = assay: Effect after 30 mg/kg, po, on heart rate in conscious spontaneously hypertensive rats; format: functional
In short: (§1)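 Studied conscious 24 h after surgery. Dosed by oral gavage after ≥40 min stabilisation, n=6/group. Vehicle 0.5% carboxymethylcellulose, 5 mL/kg. MAP and HR recorded over 24 h. Output is the maximal change from baseline (mmHg, bpm, %). Repeated-measures ANOVA with Dunnett's tests.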

Rattus norvegicus [4] = assay: Effect at (25 mg/kg, ip) on heart rate in anesthetized spontaneously hypertensive rats; format: functional
In short: (§2)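 Adult male SHR anaesthetised with sodium pentobarbital 50 mg/kg ip, left carotid catheter filled with heparinised saline. BP and HR (HR from pulse pressure) stabilised ≥40 min before a single ip dose, n=6/group. Vehicle 0.5% carboxymethylcellulose in water, 2.5 mL/kg. Recorded over 90 min. Output is the maximal change in MAP (mmHg) and HR (bpm) from pre-dose baseline, also as %. Repeated-measures ANOVA with Dunnett's tests.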

Rattus norvegicus [5] = assay: Effect after 30 mg/kg, po, on mean arterial blood pressure in conscious spontaneously hypertensive rats; format: functional; in short: as §1
Rattus norvegicus [6] = assay: Effect (25 mg/kg ip) on heart rate in anesthetized spontaneously hypertensive rats; format: functional; in short: as §2
Rattus norvegicus [7] = assay: Effect (25 mg/kg ip) on mean arterial blood pressure in anesthetized spontaneously hypertensive rats; format: functional; in short: as §2
Rattus norvegicus [8] = assay: Effect at 25 mg/kg, ip, on mean arterial blood pressure in anesthetized spontaneously hypertensive rats; lethal at 12.5 mg; toxic at 5 mg; inactive at 0.5 mg; format: functional, organism-based; set-up: dose 25 mg/kg
[9] = target: imidazoline I2 binding site (Oryctolagus cuniculus); assay: In vitro binding affinity determined against imidazoline receptor I-2 using rabbit kidney preparation
Rattus norvegicus [10] = assay: Effect after 10 mg/kg, po, on heart rate in conscious spontaneously hypertensive rats; format: functional; in short: as §1
Rattus norvegicus [11] = assay: Effect after 100 mg/kg, po, on heart rate in conscious spontaneously hypertensive rats; format: functional; in short: as §1
Rattus norvegicus [12] = assay: Effect after 10 mg/kg, po, on mean arterial blood pressure in conscious spontaneously hypertensive rats; format: functional; in short: as §1
Rattus norvegicus [13] = assay: Effect after 100 mg/kg, po, on mean arterial blood pressure in conscious spontaneously hypertensive rats; format: functional; in short: as §1

Structure (SMILES) | Ki [1] | Ki [2] | Max delta HR (Rattus norvegicus [4]) | Variation (Rattus norvegicus [6]) | Max delta MAP (Rattus norvegicus [7]) | Variation (Rattus norvegicus [7]) | further results
CN1CC(C2=NCCN2)Oc2ccc(Cl)cc21 (centres undefined) | 1.46 µM | 0.0525 µM | -96 beats min-1 | -32% | -53 mmHg | -28% | Max delta HR (Rattus norvegicus [3]): -40 beats min-1; Variation (Rattus norvegicus [3]): 11%; Max delta MAP (Rattus norvegicus [5]): -47 mmHg; Variation (Rattus norvegicus [5]): -24%
CCCC1(C2=NCCN2)CN(C)c2ccccc2O1 (centres undefined) | > 1 µM | > 1 µM | -56 beats min-1 | -17% | 22 mmHg | 11% | –
c1cc2c3c(c1)ccn3CC(C1=NCCN1)O2 (centres undefined) | > 1 µM | 0.36 µM | -45 beats min-1 | -14% | -24 mmHg | -14% | –
CN1CC(C)(C2=NCCN2)Oc2ccccc21 (centres undefined) | > 1 µM | > 1 µM | -37 beats min-1 | -11% | -17 mmHg | -9% | –
COc1cc(=O)n2c3c(ccc(C)c13)OC(C1=NCCN1)C2 (centres undefined) | 9.4 µM | 6.8 µM | -17 beats min-1 | -6% | -1 mmHg | 0% | –
Cc1cccc2c1OC(C1=NCCN1)CN2C (centres undefined) | > 1 µM | 0.0073 µM | -79 beats min-1 | -25% | -24 mmHg | -13% | –
CN1CC(C2=NCCN2)Oc2ccc(CO)cc21 (centres undefined) | > 10 µM | 0.0104 µM | – | – | – | – | –
Cc1ccc2c3c1CCCN3CC(C1=NCCN1)O2 (centres undefined) | > 10 µM | 0.23 µM | -79 beats min-1 | -25% | -17 mmHg | -9% | –
c1ccc2c(c1)NCC(C1=NCCN1)O2 (centres undefined) | > 10 µM | > 10 µM | -8 beats min-1 | -3% | -17 mmHg | -9% | –
CN1CC(C2=NCCN2)Oc2ccc(F)cc21 (single isomer, unassigned; (-)) | > 1 µM | 0.0329 µM | -143 beats min-1 | -45% | -55 mmHg | -31% | –
CN1CC(C2=NCCN2)Oc2cc3c(cc21)CCCC3 (centres undefined) | > 10 µM | 0.098 µM | -53 beats min-1 | -17% | -15 mmHg | -9% | –
CN1CC(C2=NCCN2)Oc2c1ccc1ccccc21 (centres undefined) | > 10 µM | – | -80 beats min-1 | -24% | -14 mmHg | -8% | –
Cc1ccc2c(c1)OC(C1=NCCN1)CN2C (centres undefined) | 1 µM | 0.03 µM | -60 beats min-1 | -19% | -34 mmHg | -20% | –
CN1CC(C2=NCCN2)Oc2cc3ccccc3cc21 (centres undefined) | > 10 µM | 0.402 µM | -37 beats min-1 | -11% | -17 mmHg | -9% | –
Cc1cc(C)c2c(c1)N(C)CC(C1=NCCN1)O2 (centres undefined) | > 1 µM | 0.0124 µM | – | – | – | – | Max delta MAP (Rattus norvegicus [8]): inactive; Variation (Rattus norvegicus [8]): inactive
COc1cc(=O)n2c3c(cccc13)OC(C1=NCCN1)C2 (centres undefined) | > 10 µM | 13 µM | 13 beats min-1 | 4% | -9 mmHg | -5% | –
Cc1cc2c(cc1C)N(C)CC(C1=NCCN1)O2 (centres undefined) | 5.66 µM | 0.026 µM | -100 beats min-1 | -33% | -8 mmHg | -5% | –
c1ccc(CN2CC(C3=NCCN3)Oc3ccccc32)cc1 (centres undefined) | 3.5 µM | 1.3 µM | -21 beats min-1 | -7% | -4 mmHg | -2% | Ki [9]: 1.6 µM
COC(=O)c1ccc2c(c1)N(C)CC(C1=NCCN1)O2 (centres undefined) | > 10 µM | 7.5 µM | – | – | – | – | –
c1cc2c3c(c1)OC(C1=NCCN1)CN3CCC2 (centres undefined) | 0.71 µM | 0.34 µM | -77 beats min-1 | -24% | -34 mmHg | -20% | –
CN1CC(C2=NCCN2)Oc2ccc(C(F)(F)F)cc21 (centres undefined) | > 10 µM | 0.263 µM | -134 beats min-1 | -43% | -32 mmHg | -18% | –
CCCN1CC(C2=NCCN2)Oc2ccccc21 (centres undefined) | > 10 µM | 0.132 µM | -90 beats min-1 | -27% | -26 mmHg | -14% | Ki [9]: 0.16 µM
Cc1cccc2c1N(C)CC(C1=NCCN1)O2 (centres undefined) | 4.74 µM | 0.145 µM | -52 beats min-1 | -16% | 47 mmHg | 23% | –
CN1CC(C2=NCCN2)Oc2ccc(F)cc21 (stereo in doubt; 4h) | 5.91 µM | 0.104 µM | -139 beats min-1 | -44% | -6 mmHg | -36% | Max delta HR (Rattus norvegicus [10]): 25 beats min-1; Variation (Rattus norvegicus [10]): 7%; Max delta HR (Rattus norvegicus [11]): -61 beats min-1; Variation (Rattus norvegicus [11]): -18%; Max delta HR (Rattus norvegicus [3]): -43 beats min-1; Variation (Rattus norvegicus [3]): -12%; Max delta MAP (Rattus norvegicus [12]): -34 mmHg; Variation (Rattus norvegicus [12]): -18%; Max delta MAP (Rattus norvegicus [13]): -81 mmHg; Variation (Rattus norvegicus [13]): -44%; Max delta MAP (Rattus norvegicus [5]): -56 mmHg; Variation (Rattus norvegicus [5]): -29%
c1cc2c3c(c1)OC(C1=NCCN1)CN3CCCC2 (centres undefined) | 4.6 µM | 2.15 µM | -65 beats min-1 | -22% | 21 mmHg | 11% | –
Cc1ccc2c(c1)N(C)CC(C1=NCCN1)O2 (centres undefined) | > 1 µM | 0.07 µM | -127 beats min-1 | -37% | -32 mmHg | -175% | Max delta HR (Rattus norvegicus [10]): -11 beats min-1; Variation (Rattus norvegicus [10]): -3%; Max delta HR (Rattus norvegicus [11]): -77 beats min-1; Variation (Rattus norvegicus [11]): -23%; Max delta HR (Rattus norvegicus [3]): -32 beats min-1; Variation (Rattus norvegicus [3]): -10%; Max delta MAP (Rattus norvegicus [12]): -18 mmHg; Variation (Rattus norvegicus [12]): -10%; Max delta MAP (Rattus norvegicus [13]): -53 mmHg; Variation (Rattus norvegicus [13]): -28%; Max delta MAP (Rattus norvegicus [5]): -43 mmHg; Variation (Rattus norvegicus [5]): -23%; Ki [9]: 0.00199 µM
COc1ccc2c(c1)N(C)CC(C1=NCCN1)O2 (centres undefined) | > 10 µM | 0.287 µM | -54 beats min-1 | -18% | -14 mmHg | -8% | –
c1cc2c3c(c1)OC(C1=NCCN1)CN3CC2 (centres undefined) | > 10 µM | 0.0286 µM | -103 beats min-1 | -25% | -56 mmHg | -30% | Max delta HR (Rattus norvegicus [10]): -50 beats min-1; Variation (Rattus norvegicus [10]): -14%; Max delta HR (Rattus norvegicus [3]): -94 beats min-1; Variation (Rattus norvegicus [3]): -27%; Max delta MAP (Rattus norvegicus [12]): -19 mmHg; Variation (Rattus norvegicus [12]): -10%; Max delta MAP (Rattus norvegicus [5]): -48 mmHg; Variation (Rattus norvegicus [5]): -25%
CCOCc1ccc2c(c1)N(C)CC(C1=NCCN1)O2 (centres undefined) | > 10 µM | > 1 µM | – | – | – | – | –
CN1CC(C2=NCCN2)Oc2ccc(F)cc21 (stereo in doubt; (+)4h) | 2.54 µM | 0.0682 µM | -85 beats min-1 | -25% | -50 mmHg | -28% | –
